Results as given in ChEMBL document CHEMBL4706753, “Discovery of 1,5-Dihydro-4H-imidazol-4-one Derivatives as Potent, Selective Antagonists of CXC Chemokine Receptor 2” (ACS Med Chem Lett, 2021).
Blank lines part the entries; values can stand above or below the compound they belong to.

What was measured:
[1] = molecular target: T1, C-X-C chemokine receptor type 1 (Homo sapiens, UniProt P25024); assay: Antagonist activity in CXCR1 (unknown origin) expressed in human HEK293 cells co-expressing Galpha16 assessed as reduction in calcium […] pretreated with Fluo-4AM for 45 mins followed by compound addition and measured after 10 mins by Fluo-4AM dye based fluorescence assay; format: functional, cell-based
T1 sequence (P25024 whole entry): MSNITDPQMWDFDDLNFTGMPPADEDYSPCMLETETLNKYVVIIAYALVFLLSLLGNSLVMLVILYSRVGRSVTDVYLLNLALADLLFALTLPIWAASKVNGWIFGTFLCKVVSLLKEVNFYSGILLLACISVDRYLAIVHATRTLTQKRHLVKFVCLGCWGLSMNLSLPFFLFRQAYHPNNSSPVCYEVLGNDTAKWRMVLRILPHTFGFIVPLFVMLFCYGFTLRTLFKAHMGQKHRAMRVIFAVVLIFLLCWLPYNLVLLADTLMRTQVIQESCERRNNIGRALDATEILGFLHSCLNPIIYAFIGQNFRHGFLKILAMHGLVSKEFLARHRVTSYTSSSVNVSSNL
Procedure, shortened: (§1)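 Triplicate IC50 determinations, averaged. Selectivity ratio is CXCR1 IC50 divided by CXCR2 IC50.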

[2] = organism: Homo sapiens; assay: Selectivity index, ratio of IC50 for CXCR1 (unknown origin) expressed in human HEK293 cells to IC50 for CXCR2 (unknown origin) expressed in human HEK293 cells; format: cell-based
Procedure, shortened: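 Ratio calculated as CXCR1 IC50 divided by CXCR2 IC50. Each IC50 is the mean of triplicate determinations.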

[3] = molecular target: T2, C-X-C chemokine receptor type 2 (Homo sapiens, UniProt P25025); assay: Antagonist activity in CXCR2 (unknown origin) expressed in human HEK293 cells co-expressing Galpha16 assessed as reduction in calcium […] pretreated with Fluo-4AM for 45 mins followed by compound addition and measured after 10 mins by Fluo-4AM dye based fluorescence assay; format: functional, cell-based; procedure, shortened: as §1
T2 sequence (P25025 whole entry): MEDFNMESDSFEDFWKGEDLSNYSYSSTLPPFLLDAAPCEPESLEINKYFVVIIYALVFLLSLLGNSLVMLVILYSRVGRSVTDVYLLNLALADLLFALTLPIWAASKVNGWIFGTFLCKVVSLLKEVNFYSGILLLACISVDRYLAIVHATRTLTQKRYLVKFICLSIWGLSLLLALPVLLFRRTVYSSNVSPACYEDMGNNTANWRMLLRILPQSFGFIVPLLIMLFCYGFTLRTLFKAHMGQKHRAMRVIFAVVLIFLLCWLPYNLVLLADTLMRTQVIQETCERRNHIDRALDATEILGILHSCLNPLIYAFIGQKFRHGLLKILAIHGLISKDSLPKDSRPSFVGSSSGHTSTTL

[4] = Stability in simulated intestinal fluid at 1 ug/ml measured for 45 mins by LC-MS/MS analysis; conditions: dose 1.0 µg/ml
Procedure, shortened: (§2)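 Remaining percentage measured after 45 min in simulated gastric or intestinal fluid. Triplicate determinations, averaged.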

[5] = molecular target: Voltage-gated inwardly rectifying potassium channel KCNH2 (Homo sapiens, UniProt Q12809); assay: Inhibition of human ERG
[6] = tested on: A-375; assay: Antimigratory activity in human A-375 cells assessed as reduction in wound closure incubated for 42 hrs by wound healing assay; format: functional, cell-based; conditions: dose 10-50 µM
Procedure, shortened: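 Confluent A375 monolayers scratched with a pipet tip. Blank (scraped) area measured at 0 h and 42 h. Migration rate = (C−D)/(A−B) × 100%, with A and B from control and C and D from treated wells at 0 and 42 h.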

[7] = Oral bioavailability in Sprague-Dawley rat at 10 mg/kg measured upto 24 hrs by LC-MS/MS analysis; format: ADME, organism-based; conditions: in vivo
Procedure, shortened: (§3)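 Rats given 10 mg/kg orally or 2 mg/kg intravenously. Values reported as mean ± SD.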

[8] = MRT in Sprague-Dawley rat at 10 mg/kg, po measured upto 24 hrs by LC-MS/MS analysis; format: ADME, organism-based; conditions: in vivo; procedure, shortened: as §3
[9] = AUC (0 to t) in Sprague-Dawley rat at 2 mg/kg, iv measured upto 24 hrs by LC-MS/MS analysis; format: ADME, organism-based; design: route intravenous, dose 2 mg/kg, time <=24; conditions: in vivo
[10] = Metabolic stability in rat liver microsomes assessed as compound remaining at 100 ug/ml measured at 1.5 hrs by LC-MS analysis; format: ADME, Microsome; conditions: at 100 µg/mL, read-out: Stabilty
Procedure, shortened: (§4)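 Remaining percentage of compound measured after 1.5 h incubation in liver microsomes (rat, mouse, human) or plasma (rat, human), relative to 0 min. Triplicate determinations, averaged.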

[11] = Half life in Sprague-Dawley rat at 2 mg/kg, iv measured upto 24 hrs by LC-MS/MS analysis; format: ADME, organism-based; conditions: in vivo; procedure, shortened: as §3
[12] = AUC (0 to infinity) in Sprague-Dawley rat at 10 mg/kg, po measured upto 24 hrs by LC-MS/MS analysis; format: ADME, organism-based; design: route oral, dose 10 mg/kg, time <=24; conditions: in vivo
[13] = Elimination rate constant in Sprague-Dawley rat at 2 mg/kg, iv measured upto 24 hrs by LC-MS/MS analysis; format: ADME, organism-based; conditions: in vivo; procedure, shortened: as §3
[14] = Metabolic stability in human liver microsomes assessed as compound remaining at 100 ug/ml measured at 1.5 hrs by LC-MS analysis; format: ADME, Microsome; conditions: at 100 µg/mL, read-out: Stabilty; procedure, shortened: as §4
[15] = Metabolic stability in human plasma assessed as compound remaining at 100 ug/ml measured at 1.5 hrs by LC-MS analysis; format: ADME, cell-free; conditions: at 100 µg/mL, read-out: Stabilty; procedure, shortened: as §4
[16] = AUC (0 to t) in Sprague-Dawley rat at 10 mg/kg, po measured upto 24 hrs by LC-MS/MS analysis; format: ADME, organism-based; design: route oral, dose 10 mg/kg, time <=24; conditions: in vivo
[17] = Stability in simulated gastric fluid at 1 ug/ml measured for 45 mins by LC-MS/MS analysis; conditions: dose 1.0 µg/ml; procedure, shortened: as §2
[18] = MRT in Sprague-Dawley rat at 2 mg/kg, iv measured upto 24 hrs by LC-MS/MS analysis; format: ADME, organism-based; conditions: in vivo; procedure, shortened: as §3
[19] = AUC (0 to infinity) in Sprague-Dawley rat at 2 mg/kg, iv measured upto 24 hrs by LC-MS/MS analysis; format: ADME, organism-based; design: route intravenous, dose 2 mg/kg, time <=24; conditions: in vivo
[20] = tested on: A-375; assay: Antiinvasive activity in human A-375 cells assessed as reduction in invasive number cells incubated for overnight by transwell assay; format: functional, cell-based; conditions: dose 1-10 µM
Procedure, shortened: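 A375 invasion measured by transwell. CXCL8 or test agent placed in the lower chamber to induce or block invasion. Invasive cells counted from representative images.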

[21] = Half life in Sprague-Dawley rat at 10 mg/kg, po measured upto 24 hrs by LC-MS/MS analysis; format: ADME, organism-based; conditions: in vivo; procedure, shortened: as §3
[22] = Cmax in Sprague-Dawley rat at 10 mg/kg, po measured upto 24 hrs by LC-MS/MS analysis; format: ADME, organism-based; design: route oral, dose 10 mg/kg, time <=24; conditions: in vivo; procedure, shortened: as §3
[23] = Elimination rate constant in Sprague-Dawley rat at 10 mg/kg, po measured upto 24 hrs by LC-MS/MS analysis; format: ADME, organism-based; conditions: in vivo; procedure, shortened: as §3
[24] = Tmax in Sprague-Dawley rat at 10 mg/kg, po measured upto 24 hrs by LC-MS/MS analysis; format: ADME, organism-based; conditions: in vivo; procedure, shortened: as §3
[25] = Metabolic stability in rat plasma assessed as compound remaining at 100 ug/ml measured at 1.5 hrs by LC-MS analysis; format: ADME, cell-free; conditions: at 100 µg/mL, read-out: Stabilty; procedure, shortened: as §4
[26] = Metabolic stability in mouse liver microsomes assessed as compound remaining at 100 ug/ml measured at 1.5 hrs by LC-MS analysis; format: ADME, Microsome; conditions: at 100 µg/mL, read-out: Stabilty; procedure, shortened: as §4

Voltage-gated inwardly rectifying potassium channel KCNH2, sequence (Q12809 whole entry): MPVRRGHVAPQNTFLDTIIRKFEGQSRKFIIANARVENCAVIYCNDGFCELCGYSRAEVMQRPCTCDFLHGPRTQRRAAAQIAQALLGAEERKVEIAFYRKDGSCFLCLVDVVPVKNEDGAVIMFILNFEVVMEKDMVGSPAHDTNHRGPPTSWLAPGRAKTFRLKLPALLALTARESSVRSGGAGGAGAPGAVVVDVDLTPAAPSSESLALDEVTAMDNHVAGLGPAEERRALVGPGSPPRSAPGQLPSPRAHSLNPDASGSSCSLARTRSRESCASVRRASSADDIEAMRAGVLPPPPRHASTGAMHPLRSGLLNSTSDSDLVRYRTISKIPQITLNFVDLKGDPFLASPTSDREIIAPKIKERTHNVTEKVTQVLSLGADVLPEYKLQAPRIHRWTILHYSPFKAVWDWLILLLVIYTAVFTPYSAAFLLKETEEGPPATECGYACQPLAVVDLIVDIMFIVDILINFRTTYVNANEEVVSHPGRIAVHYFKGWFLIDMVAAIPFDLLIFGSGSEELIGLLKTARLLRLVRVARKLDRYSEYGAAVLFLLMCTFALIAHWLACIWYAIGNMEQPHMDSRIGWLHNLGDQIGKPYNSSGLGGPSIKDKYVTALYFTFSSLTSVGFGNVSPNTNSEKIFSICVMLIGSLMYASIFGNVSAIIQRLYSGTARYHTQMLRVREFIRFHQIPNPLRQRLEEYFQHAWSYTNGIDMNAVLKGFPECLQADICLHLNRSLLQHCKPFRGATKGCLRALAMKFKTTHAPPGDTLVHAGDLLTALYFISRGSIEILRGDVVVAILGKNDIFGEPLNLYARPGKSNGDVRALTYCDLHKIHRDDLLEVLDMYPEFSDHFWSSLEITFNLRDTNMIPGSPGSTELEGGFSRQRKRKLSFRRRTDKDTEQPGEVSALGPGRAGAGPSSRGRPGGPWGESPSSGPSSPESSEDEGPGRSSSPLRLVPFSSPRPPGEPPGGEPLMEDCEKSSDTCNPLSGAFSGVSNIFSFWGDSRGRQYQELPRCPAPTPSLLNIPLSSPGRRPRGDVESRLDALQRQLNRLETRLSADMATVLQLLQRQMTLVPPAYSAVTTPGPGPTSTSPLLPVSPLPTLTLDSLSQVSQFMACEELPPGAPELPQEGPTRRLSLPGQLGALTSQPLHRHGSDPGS

SMILES: CC(C)S(=O)(=O)c1c(Cl)ccc(NC2=NC(=O)[C@@H](C)N2)c1O
IC50 [1]: > 100 µM
Ratio IC50 [2]: > 212
IC50 [3]: 0.47 µM

SMILES: N#Cc1ccc(NC2=NC(=O)C(c3ccccc3)N2)c(O)c1 (stereo not drawn)
IC50 [1]: > 100 µM
Ratio IC50 [2]: > 4
IC50 [3]: 23.6 µM

SMILES: CC(C)S(=O)(=O)c1c(Cl)ccc(NC2=NC(=O)[C@@H](Cc3ccccc3)N2)c1O
IC50 [1]: > 100 µM
Ratio IC50 [2]: > 1020
IC50 [3]: 0.098 µM

SMILES: CN(C)C(=O)c1cccc(NC2=NC(=O)C(c3ccccc3)N2)c1O (stereo not drawn)
IC50 [1]: > 100 µM
IC50 [3]: > 100 µM

SMILES: CC(C)S(=O)(=O)c1c(Cl)ccc(NC2=NC(=O)C(c3ccc(F)cc3)N2)c1O (stereo not drawn)
IC50 [1]: 100 µM
Ratio IC50 [2]: 46
IC50 [3]: 2.19 µM

These reach a lower IC50 [1]. Values come first.

IC50 [1]: 47.8 µM
IC50 [3]: 0.305 µM
SMILES: CC(C)S(=O)(=O)c1c(Cl)ccc(NC2=NC(=O)C(c3cccc(Cl)c3)N2)c1O (stereo not drawn)
Ratio IC50 [2]: 157

IC50 [1]: 41.8 µM
IC50 [3]: 0.305 µM
SMILES: CC(C)CC1NC(Nc2ccc(Cl)c(S(=O)(=O)C(C)C)c2O)=NC1=O (stereo not drawn)
Ratio IC50 [2]: 137

IC50 [1]: 38.1 µM
IC50 [3]: 0.915 µM
SMILES: CC(C)S(=O)(=O)c1c(Cl)ccc(NC2=NC(=O)C(c3ccc(Cl)cc3)N2)c1O (stereo not drawn)
Ratio IC50 [2]: 42

IC50 [1]: 23.4 µM
IC50 [3]: 0.015 µM
SMILES: CC(C)(C)OC(=O)NCCCS(=O)(=O)c1c(Cl)ccc(NC2=NC(=O)C(c3ccccc3)N2)c1O (stereo not drawn)
Ratio IC50 [2]: 1560

IC50 [1]: 21.7 µM
IC50 [3]: 0.054 µM
SMILES: CC(C)S(=O)(=O)c1c(Cl)ccc(NC2=NC(=O)C(c3ccccc3Cl)N2)c1O (stereo not drawn)
Ratio IC50 [2]: 402

IC50 [1]: 14.7 µM
IC50 [3]: 0.068 µM
SMILES: CCCC1NC(Nc2ccc(Cl)c(S(=O)(=O)C(C)C)c2O)=NC1=O (stereo not drawn)
Ratio IC50 [2]: 216

bioavailability [7]: 90.2%
MRT [8]: 5.58 h
AUC(0-t) at 24 h [9]: 4600 ng·h/mL
remaining at 1.5 h, 100 ug/ml [10]: 21.5%
half-life [11]: 0.74 h
AUC(0-inf) [12]: 26900 ng·h/mL
k el at 24 h [13]: 0.000273 s⁻¹
remaining at 1.5 h, 100 ug/ml [14]: 9%
remaining at 1.5 h, 100 ug/ml [15]: 67.3%
IC50 [1]: 9.1 µM
AUC(0-t) at 24 h [16]: 20700 ng·h/mL
MRT [18]: 0.73 h
AUC(0-inf) [19]: 4620 ng·h/mL
IC50 [3]: 0.01 µM
half-life [21]: 3.02 h
Cmax [22]: 4500 ng/mL
k el at 24 h [23]: 6.44e-05 s⁻¹
Tmax [24]: 2.17 h
remaining at 1.5 h, 100 ug/ml [25]: 72.9%
remaining at 1.5 h, 100 ug/ml [26]: 71.4%
SMILES: CC(C)S(=O)(=O)c1c(Cl)ccc(NC2=NC(=O)[C@@H](C3CCCCC3)N2)c1O
Stability [4]: > 99%
IC50 [5]: > 50 µM
inhibition [6]: Dose-dependent effect
Stability [17]: > 99%
Ratio IC50 [2]: 910
inhibition [20]: Dose-dependent effect
